Assay results reported in the M2OR odorant receptor database.
Where a chain is given by its changes, count along the chain named.

Columns and labels:
Settings in all cases: stereoisomer not certain
OR1D4 (Homo sapiens) = molecular target: T1, OR1D4 (Homo sapiens) (UniProt P47884)
T1 sequence (whole entry): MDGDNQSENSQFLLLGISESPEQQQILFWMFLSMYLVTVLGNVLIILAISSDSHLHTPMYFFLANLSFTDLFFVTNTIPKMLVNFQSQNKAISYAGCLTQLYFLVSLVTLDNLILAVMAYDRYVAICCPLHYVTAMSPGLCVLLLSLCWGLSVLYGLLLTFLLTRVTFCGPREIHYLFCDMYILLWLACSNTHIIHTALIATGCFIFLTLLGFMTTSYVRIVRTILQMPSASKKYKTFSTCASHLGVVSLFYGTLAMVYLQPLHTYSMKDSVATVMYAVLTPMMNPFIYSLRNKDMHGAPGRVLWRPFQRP
Procedure, shortened: (§1)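 Each receptor–molecule pair is labelled responsive or non-responsive (inactive) according to whether the original authors judged the measured signal statistically different from baseline. The data were taken from the main text and supplementary material of published papers and checked for typos and inconsistencies. Assay methods differed by source, with transient luciferase assays in mammalian cell lines being common.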

OR1D5 (Homo sapiens) = molecular target: T2, OR1D5 (Homo sapiens) (UniProt P58170)
T2 sequence (whole entry): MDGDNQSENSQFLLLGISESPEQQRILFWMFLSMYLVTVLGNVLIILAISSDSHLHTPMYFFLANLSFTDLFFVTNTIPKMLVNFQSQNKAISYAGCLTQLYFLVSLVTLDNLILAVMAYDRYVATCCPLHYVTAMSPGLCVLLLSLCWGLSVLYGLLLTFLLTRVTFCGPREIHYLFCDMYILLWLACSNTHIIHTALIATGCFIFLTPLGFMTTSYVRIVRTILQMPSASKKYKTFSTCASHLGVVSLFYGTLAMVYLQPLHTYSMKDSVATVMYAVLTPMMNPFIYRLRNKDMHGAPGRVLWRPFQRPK
Procedure, shortened: as §1

OR1E1 (Homo sapiens) = molecular target: T3, OR1E1 (Homo sapiens) (UniProt P30953)
T3 sequence (whole entry): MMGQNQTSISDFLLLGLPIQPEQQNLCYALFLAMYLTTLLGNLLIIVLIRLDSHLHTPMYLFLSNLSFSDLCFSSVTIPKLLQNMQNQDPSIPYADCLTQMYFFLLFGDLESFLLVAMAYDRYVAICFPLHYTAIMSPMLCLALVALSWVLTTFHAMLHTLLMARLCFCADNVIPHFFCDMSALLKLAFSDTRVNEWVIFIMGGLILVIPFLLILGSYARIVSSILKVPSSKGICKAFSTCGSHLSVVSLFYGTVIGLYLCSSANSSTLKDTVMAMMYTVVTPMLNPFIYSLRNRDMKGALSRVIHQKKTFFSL
Procedure, shortened: as §1

OR1E2 (Homo sapiens) = molecular target: T4, OR1E2 (Homo sapiens) (UniProt P47887)
T4 sequence (whole entry): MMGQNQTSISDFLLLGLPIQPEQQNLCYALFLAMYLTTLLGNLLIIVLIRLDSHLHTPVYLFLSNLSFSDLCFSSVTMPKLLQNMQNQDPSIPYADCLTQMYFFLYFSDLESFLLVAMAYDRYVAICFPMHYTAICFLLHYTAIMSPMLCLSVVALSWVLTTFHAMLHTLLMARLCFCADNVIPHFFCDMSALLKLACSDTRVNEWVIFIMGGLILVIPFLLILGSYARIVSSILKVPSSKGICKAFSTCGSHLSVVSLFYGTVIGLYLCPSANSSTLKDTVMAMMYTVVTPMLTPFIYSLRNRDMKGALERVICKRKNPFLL
Procedure, shortened: as §1

OR1F1 (Homo sapiens) = molecular target: T5, OR1F1 (Homo sapiens) (UniProt O43749)
T5 sequence (whole entry): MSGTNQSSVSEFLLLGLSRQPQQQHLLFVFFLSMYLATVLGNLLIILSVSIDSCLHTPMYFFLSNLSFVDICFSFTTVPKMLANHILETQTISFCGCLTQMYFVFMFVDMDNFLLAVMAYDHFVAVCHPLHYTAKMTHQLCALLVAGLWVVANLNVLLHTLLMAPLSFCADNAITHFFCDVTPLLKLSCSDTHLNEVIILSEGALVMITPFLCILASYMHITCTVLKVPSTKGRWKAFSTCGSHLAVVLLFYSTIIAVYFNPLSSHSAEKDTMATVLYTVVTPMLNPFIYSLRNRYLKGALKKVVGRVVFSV
Procedure, shortened: as §1

OR1F12P (Homo sapiens) = molecular target: T6, OR1F12P (Homo sapiens) (UniProt Q8NHA8)
T6 sequence (whole entry): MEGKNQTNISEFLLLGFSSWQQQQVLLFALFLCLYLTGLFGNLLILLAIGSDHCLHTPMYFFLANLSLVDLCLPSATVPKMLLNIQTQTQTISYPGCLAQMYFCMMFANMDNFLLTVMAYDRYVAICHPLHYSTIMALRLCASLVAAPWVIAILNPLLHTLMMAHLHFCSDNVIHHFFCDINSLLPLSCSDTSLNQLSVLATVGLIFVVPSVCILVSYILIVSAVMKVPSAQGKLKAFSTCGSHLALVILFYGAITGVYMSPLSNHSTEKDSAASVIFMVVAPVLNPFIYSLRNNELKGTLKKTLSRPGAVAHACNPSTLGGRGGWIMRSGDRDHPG
Procedure, shortened: as §1

OR1G1 (Homo sapiens) = molecular target: T7, OR1G1 (Homo sapiens) (UniProt P47890)
T7 sequence (whole entry): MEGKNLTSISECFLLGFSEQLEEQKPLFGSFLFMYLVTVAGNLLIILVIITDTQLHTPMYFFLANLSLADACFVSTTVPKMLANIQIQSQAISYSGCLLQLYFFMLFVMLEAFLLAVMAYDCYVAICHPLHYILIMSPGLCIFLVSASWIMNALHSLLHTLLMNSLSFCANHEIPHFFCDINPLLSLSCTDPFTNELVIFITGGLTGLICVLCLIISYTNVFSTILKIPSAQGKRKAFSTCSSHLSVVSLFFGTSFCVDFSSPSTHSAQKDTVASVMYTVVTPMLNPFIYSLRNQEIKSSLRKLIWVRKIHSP
Procedure, shortened: as §1

OR1I1 (Homo sapiens) = molecular target: T8, OR1I1 (Homo sapiens) (UniProt O60431)
T8 sequence (whole entry): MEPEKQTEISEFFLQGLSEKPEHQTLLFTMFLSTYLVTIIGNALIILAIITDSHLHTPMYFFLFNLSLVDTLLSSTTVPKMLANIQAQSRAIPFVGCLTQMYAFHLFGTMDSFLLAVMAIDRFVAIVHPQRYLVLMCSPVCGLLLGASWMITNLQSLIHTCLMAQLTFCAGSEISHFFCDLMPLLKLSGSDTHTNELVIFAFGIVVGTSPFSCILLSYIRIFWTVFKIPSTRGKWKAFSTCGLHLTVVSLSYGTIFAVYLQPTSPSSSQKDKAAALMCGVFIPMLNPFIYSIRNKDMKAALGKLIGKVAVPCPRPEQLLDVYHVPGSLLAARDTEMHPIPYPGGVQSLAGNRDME
Procedure, shortened: as §1

OR1J1 (Homo sapiens) = molecular target: T9, OR1J1 (Homo sapiens) (UniProt Q8NGS3)
T9 sequence (whole entry): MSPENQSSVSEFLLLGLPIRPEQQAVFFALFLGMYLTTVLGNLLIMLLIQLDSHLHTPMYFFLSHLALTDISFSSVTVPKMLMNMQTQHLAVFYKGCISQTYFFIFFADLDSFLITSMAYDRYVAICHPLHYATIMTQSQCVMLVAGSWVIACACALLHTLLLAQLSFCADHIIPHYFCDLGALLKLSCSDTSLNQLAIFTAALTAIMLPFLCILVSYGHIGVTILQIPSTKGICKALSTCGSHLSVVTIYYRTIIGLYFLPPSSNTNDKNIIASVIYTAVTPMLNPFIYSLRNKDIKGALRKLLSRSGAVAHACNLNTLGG
Procedure, shortened: as §1

OR1J2 (Homo sapiens) = molecular target: T10, OR1J2 (Homo sapiens) (UniProt Q8NGS2)
T10 sequence (whole entry): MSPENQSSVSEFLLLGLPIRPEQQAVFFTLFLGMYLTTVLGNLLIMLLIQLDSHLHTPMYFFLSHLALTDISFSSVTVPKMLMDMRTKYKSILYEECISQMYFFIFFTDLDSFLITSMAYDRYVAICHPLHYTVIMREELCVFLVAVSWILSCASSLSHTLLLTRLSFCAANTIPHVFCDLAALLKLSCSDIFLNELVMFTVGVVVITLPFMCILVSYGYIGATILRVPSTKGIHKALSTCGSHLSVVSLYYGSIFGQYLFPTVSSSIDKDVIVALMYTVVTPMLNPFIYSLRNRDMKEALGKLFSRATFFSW
Procedure, shortened: as §1

OR1J4 (Homo sapiens) = molecular target: T11, OR1J4 (Homo sapiens) (UniProt Q8NGS1)
T11 sequence (whole entry): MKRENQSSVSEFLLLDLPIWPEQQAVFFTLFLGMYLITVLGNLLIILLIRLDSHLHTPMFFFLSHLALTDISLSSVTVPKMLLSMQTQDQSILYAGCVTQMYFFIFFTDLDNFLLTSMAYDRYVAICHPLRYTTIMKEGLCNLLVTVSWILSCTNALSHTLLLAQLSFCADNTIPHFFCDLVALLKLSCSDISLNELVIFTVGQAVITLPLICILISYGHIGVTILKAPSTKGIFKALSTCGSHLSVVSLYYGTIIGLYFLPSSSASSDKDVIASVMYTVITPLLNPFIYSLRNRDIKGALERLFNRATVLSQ
Procedure, shortened: as §1

OR1K1 (Homo sapiens) = molecular target: T12, OR1K1 (Homo sapiens) (UniProt Q8NGR3)
T12 sequence (whole entry): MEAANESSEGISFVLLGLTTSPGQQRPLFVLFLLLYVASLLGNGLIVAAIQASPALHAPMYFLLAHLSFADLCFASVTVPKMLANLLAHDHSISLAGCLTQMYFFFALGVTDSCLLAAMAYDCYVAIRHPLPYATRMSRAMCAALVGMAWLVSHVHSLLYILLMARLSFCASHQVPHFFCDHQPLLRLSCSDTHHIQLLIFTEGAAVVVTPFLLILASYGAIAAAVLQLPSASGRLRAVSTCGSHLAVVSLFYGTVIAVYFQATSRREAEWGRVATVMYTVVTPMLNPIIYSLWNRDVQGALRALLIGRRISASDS
Procedure, shortened: as §1

OR1L1 (Homo sapiens) = molecular target: T13, OR1L1 (Homo sapiens) (UniProt Q8NH94)
T13 sequence (whole entry): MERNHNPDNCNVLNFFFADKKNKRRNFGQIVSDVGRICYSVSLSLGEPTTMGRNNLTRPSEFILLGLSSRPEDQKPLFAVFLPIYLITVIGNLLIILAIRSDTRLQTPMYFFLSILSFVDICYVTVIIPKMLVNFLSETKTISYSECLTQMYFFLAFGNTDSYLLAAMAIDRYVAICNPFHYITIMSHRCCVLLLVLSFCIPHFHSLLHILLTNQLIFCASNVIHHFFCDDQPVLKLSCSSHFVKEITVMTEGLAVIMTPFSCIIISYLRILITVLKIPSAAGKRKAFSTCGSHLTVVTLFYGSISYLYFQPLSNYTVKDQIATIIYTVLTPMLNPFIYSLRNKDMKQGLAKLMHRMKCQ
Procedure, shortened: as §1

OR1E2 = tested on: T14, OR1E2
T14 sequence (whole entry): T4 sequence (whole entry) with C27R
Procedure, shortened: as §1

OR1F1 = tested on: T15, OR1F1
T15 sequence (whole entry): T5 sequence (whole entry) with F75S
Procedure, shortened: as §1

OR1L1 = tested on: T16, OR1L1
T16 sequence (whole entry): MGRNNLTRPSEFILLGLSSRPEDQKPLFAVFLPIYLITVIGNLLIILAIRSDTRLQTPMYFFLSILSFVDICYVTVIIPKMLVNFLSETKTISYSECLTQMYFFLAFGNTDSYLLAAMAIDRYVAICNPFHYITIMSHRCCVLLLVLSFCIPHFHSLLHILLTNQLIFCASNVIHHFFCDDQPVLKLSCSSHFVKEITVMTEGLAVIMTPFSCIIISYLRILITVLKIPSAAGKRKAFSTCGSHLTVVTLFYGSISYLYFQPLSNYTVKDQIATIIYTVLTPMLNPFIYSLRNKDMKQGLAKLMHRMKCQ
Procedure, shortened: as §1

Measured: odorant receptor agonist call

CCCCCC(=O)C(C)C(C)=O (stereo not given)
not listed: OR1E2 | OR1F1 | OR1L1
inactive: all other assays above

CCCCCCCCC(=O)O
active: OR1G1 (Homo sapiens)

CCCCCCCCO
active: OR1G1 (Homo sapiens)

CCCCCC(=O)OCC
inactive: OR1G1 (Homo sapiens)

C=C(C)C1CC=C(C)CC1 (stereo not given)
active: OR1G1 (Homo sapiens)

CC1=C(O)C(=O)OC1C (stereo not given)
not listed: OR1D4 (Homo sapiens) | OR1L1 (Homo sapiens)
inactive: all other assays above

CCC1OC(C)=C(O)C1=O (stereo not given)
not listed: OR1D4 (Homo sapiens) | OR1L1 (Homo sapiens)
inactive: all other assays above

CC=Cc1ccc(OC)cc1
active: OR1G1 (Homo sapiens)

CCCCCCCCCCCC=O
inactive: OR1G1 (Homo sapiens)

CCCCCC(S)C(C)CO (stereo not given)
not listed: OR1E2 | OR1F1 | OR1L1
inactive: all other assays above
